An excerpt weighted towards active compounds, which were near 3.4% of everything screened.
ANO1 activ – TMEM16A chloride channel activators or potentiators, primary screen, cell-based, HTS; 340,000 tested, 0.3% active; B-score at 10 µM; AID 623877, 2012; HEK293 TMEM16A/YFP-H148Q/I152L, iodide quench fluorescence; active compounds read low;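 active = fluorescence-ratio B-score plate-corrected deviation score at least 3 library SD below zero, with starting fluorescence score within 5 deviations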;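 note: channel opened by trigger with iodide after compound preincubation; score built on the fluorescence ratio of max minus min over baseline; more negative score means more quench and so TMEM16A activation or potentiation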
Target sequence (Q8BHY3 whole entry, looked up): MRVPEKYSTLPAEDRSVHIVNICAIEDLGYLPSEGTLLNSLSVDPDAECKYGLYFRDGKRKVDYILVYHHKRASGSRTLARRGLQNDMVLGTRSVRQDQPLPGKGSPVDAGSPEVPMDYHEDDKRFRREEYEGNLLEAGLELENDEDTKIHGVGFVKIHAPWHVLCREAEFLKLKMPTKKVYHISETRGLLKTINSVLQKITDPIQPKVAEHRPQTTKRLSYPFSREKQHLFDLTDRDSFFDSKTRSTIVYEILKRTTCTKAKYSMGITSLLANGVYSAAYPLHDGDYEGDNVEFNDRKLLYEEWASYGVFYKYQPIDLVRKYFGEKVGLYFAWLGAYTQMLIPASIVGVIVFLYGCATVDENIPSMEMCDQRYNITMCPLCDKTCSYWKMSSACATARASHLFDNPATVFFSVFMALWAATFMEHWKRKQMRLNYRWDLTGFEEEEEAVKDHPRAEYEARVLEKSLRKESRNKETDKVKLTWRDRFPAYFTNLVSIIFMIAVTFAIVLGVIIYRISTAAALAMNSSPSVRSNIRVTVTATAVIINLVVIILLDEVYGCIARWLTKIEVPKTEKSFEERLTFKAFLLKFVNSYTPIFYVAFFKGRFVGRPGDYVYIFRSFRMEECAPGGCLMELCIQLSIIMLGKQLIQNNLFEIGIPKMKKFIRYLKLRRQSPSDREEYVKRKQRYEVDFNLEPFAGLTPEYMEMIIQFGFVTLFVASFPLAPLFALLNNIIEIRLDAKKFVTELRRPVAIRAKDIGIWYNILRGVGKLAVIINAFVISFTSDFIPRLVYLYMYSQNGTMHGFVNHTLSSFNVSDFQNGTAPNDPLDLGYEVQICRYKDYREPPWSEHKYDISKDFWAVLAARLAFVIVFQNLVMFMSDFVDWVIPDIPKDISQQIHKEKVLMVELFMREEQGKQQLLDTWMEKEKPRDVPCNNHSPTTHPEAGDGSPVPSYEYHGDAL
MC4R antag cAMP – MC4R antagonists of cAMP signaling, primary screen, cell-based, TR-FRET, antagonist arm of biased-ligand search | Melanocortin receptor 4 (Homo sapiens), P32245 | 360,000 tested, 0.48% active | MC4R-expressing cells, MTII-stimulated cAMP, LANCE TR-FRET | inhibition, % at 6.5 µM | AID 540295, 2011;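 active = inhibition above its plate's cutoff, the mean of tested wells on that plate plus 3 SD, cut at about 29% in these data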
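Material: U2OS-MC4R stable cell line | Reagent: Melanotan II challenge after compound preincubation | Doses: One concentration, 6.5 µM nominal | Incubation: 30-min compound preincubation, 1-h Melanotan II challenge, 1-h detection, room temperature | Signal: TR-FRET cAMP assay | Replicates: One well per compound, no replicates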
m5-HT2A agonist – mouse Htr2a agonists via beta-arrestin recruitment, primary screen, cell-based, luminescence | 5-hydroxytryptamine receptor 2A (Mus musculus), P35363 | CHO-K1 mHTR2A beta-arrestin complementation; percent of 30 µM serotonin response | activation, % at 7.6 µM | 360,000 tested, 0.66% active;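 active = activation above a run cutoff, the mean activation of all tested compounds plus 3 SD, cut at about 14% in these data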
beta cell repl – inducers of MIN6 beta-cell proliferation, primary screen, ATP luminescence, uHTS; MIN6 cells proliferation, ATPlite luminescence, 48 h; cells starved in 0.2% serum; 100% = growth in 10% serum; proliferation, % at 10 µM; 330,000 tested, 0.29% active; AID 2380, 2010;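 active = compounds whose signal lies at least 3.5 SD above the mean of all wells on their plate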
MC4R ag barr – MC4R agonists recruiting beta-arrestin, primary screen, cell-based, luminescence, agonist arm of biased-ligand search. AID 540308, 2011. 360,000 tested, 0.98% active. U2OS MC4R beta-arrestin complementation; percent of melanotan II response, DMSO zero. activation, % at 8.9 µM. Melanocortin receptor 4 (Homo sapiens), P32245;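 active = activation above a per-plate cutoff, the mean activation of sample wells on that plate plus 3 SD, cut at about 8% in these data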
ANO1 block – TMEM16A chloride channel inhibitors, primary screen, cell-based, HTS. Anoctamin-1 (Mus musculus), Q8BHY3. HEK293 TMEM16A/YFP iodide influx fluorescence, ionomycin. normalized B-score (activity score, 25-100; higher = stronger inhibition) at 10 µM. 310,000 tested, 1.2% active. AID 588511, 2011;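 active = ratio plate-corrected score three or more library SD toward inhibition, starting fluorescence score within five deviations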;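 note: score derived from kinetic fluorescence span divided by baseline fluorescence per well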
MOR ag counter – OPRM1 agonists via beta-arrestin recruitment, confirmation, counter-screen for mouse HTR2A agonist project, cell-based, luminescence, single concentration. U2OS OPRM1 beta-arrestin PathHunter; DMSO 0%, DAMGO 9.3 µM 100%. shares compounds with m5-HT2A agonist. activation, % at 9.3 µM. AID 624380, 2012. 2,300 tested, 5.3% active;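 active = mean activation above the mean of DMSO-only wells plus 3 SD, cut at about 0.5% in these data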
HTR2A ag conf – mouse HTR2A agonists, beta-arrestin recruitment, confirmation, cell-based, luminescence, CHO-K1 PathHunter, triplicate; activation, % at 7.6 µM; AID 624381, 2012; 2,300 tested, 19% active; DMSO 0%, 30 µM serotonin 100%; shares compounds with m5-HT2A agonist;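 active = mean activation across triplicates above the hit threshold derived in the original primary screen, cut at about 15% in these data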
Each line names hits and unclear results; the compound was inactive in the other large screens (follow-up assays come after a bar, where shown).

CC(C)NC(=O)C1(C)CN(S(C)(=O)=O)CC(=O)N1C1CCN(Cc2ccccc2)CC1 (centres undefined)	m5-HT2A agonist 27 (no result: ANO1 activ, MC4R antag cAMP, beta cell repl, MC4R ag barr, ANO1 block) | MOR ag counter inactive | HTR2A ag conf inactive
COc1ccc(OC)c(S(=O)(=O)N(C)CC(=O)N2CCCCC2)c1	m5-HT2A agonist 16 | MOR ag counter inactive | HTR2A ag conf inactive
COc1ccc(C(=O)N=C2SC3CS(=O)(=O)CC3N2c2ccc(C(C)=O)cc2)cc1 (centres undefined)	m5-HT2A agonist 16 | MOR ag counter inactive | HTR2A ag conf inactive
Cc1ccc(S(=O)(=O)NCC2CCC(C(=O)NCCCN3CCCC3=O)CC2)cc1 (centres undefined)	none
COc1ccccc1CCC(=O)N1CCN(S(=O)(=O)c2cc(C(F)(F)F)ccc2Cl)CC1	none (no result: ANO1 block)
CCOC(=O)C1CCCN(C(=O)c2cccc3ccccc23)C1 (centres undefined)	m5-HT2A agonist 17.2 | MOR ag counter inactive | HTR2A ag conf inactive
Cc1ccc(NC(=O)c2ccc(OC(=O)c3ccco3)cc2)cc1	m5-HT2A agonist 17.9 | MOR ag counter inactive | HTR2A ag conf inactive
O=S1(=O)CC(N2CC=CC2)CN1Cc1cn(Cc2ccc(F)cc2)nn1 (centres undefined)	none (no result: ANO1 activ, MC4R antag cAMP, beta cell repl, MC4R ag barr, ANO1 block)
COc1ccc(N2C(=O)CSC2c2cccc(OC)c2OC)cc1 (centres undefined)	m5-HT2A agonist 18.7 (no result: beta cell repl) | MOR ag counter inactive | HTR2A ag conf inactive
C[C@@H]1CN[C@H](CCO)/C1=C\c1ccccc1	m5-HT2A agonist 15.6 (no result: ANO1 activ, beta cell repl, ANO1 block) | MOR ag counter inactive | HTR2A ag conf inactive
CC1(C(=O)NS(=O)(=O)c2ccc(Cl)cc2)CCN1C(=O)C1(c2ccc(Cl)cc2)CC1 (centres undefined)	m5-HT2A agonist 14.9 (no result: ANO1 activ, beta cell repl, ANO1 block) | MOR ag counter inactive | HTR2A ag conf inactive
Cc1ccc2cc(CCNC(=O)C(C)C)c(=O)[nH]c2c1C	m5-HT2A agonist 16 | MOR ag counter inactive | HTR2A ag conf inactive
O=C(CSc1nnc(CNC(=O)c2ccccc2)o1)NCc1ccc2c(c1)OCO2	none
C=C(C)C(=O)Nc1nnc(-c2ccccc2C)s1	none (no result: beta cell repl, ANO1 block)
Nc1ccc(N2CCN(c3ccc(Cl)c(Cl)c3)CC2)cc1	m5-HT2A agonist 35 | MOR ag counter inactive | HTR2A ag conf inactive
CCOc1ccc(-c2cc(C(=O)N3CCCC3)c3ccccc3n2)cc1	m5-HT2A agonist 14.8 | MOR ag counter inactive | HTR2A ag conf inactive
CCN(CC)C(=O)C1=C(C)N(CCCOC)C(=O)C(CC(=O)NCCCN(C)C)C1 (centres undefined)	none (no result: ANO1 activ, beta cell repl, ANO1 block)
Cc1ccc([C@H]2C(C(=O)O)=CC[C@@H](c3ccc(Cl)c(Cl)c3)N2S(=O)(=O)c2ccc(C)cc2)cc1	none (no result: ANO1 activ, ANO1 block)
CCCCn1c(N)c(N(CCOC)C(=O)CN2C(=O)C3CCCCC3C2=O)c(=O)[nH]c1=O (centres undefined)	none (no result: ANO1 block)
COc1ccc(Br)cc1/C=N/n1c(COc2ccccc2)n[nH]c1=S	none (no result: ANO1 activ)
O=C(CCC(=O)N1CCN(c2ccccc2F)CC1)c1ccc(Cl)s1	m5-HT2A agonist 19 (no result: ANO1 block) | MOR ag counter inactive | HTR2A ag conf inactive
Cc1ccc[n+](/C(=C\C(=C=[N-])C#N)C(=O)c2ccc(Cl)cc2)c1	m5-HT2A agonist 17 | MOR ag counter inactive | HTR2A ag conf inactive
CC1CCc2nc(NC(=O)CN3CCN(c4ccccc4)CC3)sc2C1 (centres undefined)	none
CC1CCN(CCCn2c(SCC(=O)Nc3ccccc3Cl)nc3ccccc3c2=O)CC1	m5-HT2A agonist 43 | MOR ag counter inactive | HTR2A ag conf 24
CCCCCc1cc(=O)oc2c(C(CCN3CCN(c4ccccc4)CC3)c3ccc4c(c3)OCO4)c(OC)cc(OC)c12 (centres undefined)	m5-HT2A agonist 22 | MOR ag counter inactive | HTR2A ag conf 49
Cc1ccc(C(NC(=O)C2CCN(CCOc3ccccc3)CC2)c2ccccn2)cc1 (centres undefined)	none (no result: ANO1 activ, beta cell repl, ANO1 block)
CCOC(=O)CNS(=O)(=O)c1cc(-c2nnc(Nc3ccc4c(c3)OCO4)c3ccccc23)ccc1C	m5-HT2A agonist 17 | MOR ag counter inactive | HTR2A ag conf inactive
COC(=O)c1ccc(NC(=O)COC(=O)COc2cccc3c2OC(C)(C)C3)cc1	none (no result: ANO1 block)
O=C(O)C1CCCN(C(=O)c2cccc3ccccc23)C1 (centres undefined)	none
C=C(C)c1cccc(C(C)(C)NC(=O)Nc2cc(C)ccn2)c1	m5-HT2A agonist 35 | MOR ag counter inactive | HTR2A ag conf 30
O=S(=O)(NCc1ccc(F)cc1)c1cc(Br)ccc1Br	m5-HT2A agonist 18.1 (no result: ANO1 block) | MOR ag counter inactive | HTR2A ag conf inactive
COc1ccc(CC2(CO)CCN(C(C)COc3ccccc3)CC2)cc1 (centres undefined)	m5-HT2A agonist 20.3 | MOR ag counter inactive | HTR2A ag conf 85.4
NS(=O)(=O)c1ccc(CCNC(=O)CSc2ccsc2[N+](=O)[O-])cc1	none
COc1ccc(-c2cc(=O)oc3c(C)c(OC(C)C(=O)NCc4ccccn4)ccc23)cc1 (centres undefined)	none
S=c1[nH]nc(CSCc2ccccc2Cl)n1C1CCCCC1	m5-HT2A agonist 29 (no result: beta cell repl, ANO1 block) | MOR ag counter inactive | HTR2A ag conf inactive
O=C(c1cc(COc2cccc3cccnc23)on1)N1CCC[C@H]1CO	none (no result: ANO1 activ, beta cell repl, ANO1 block)
O=C(Nc1ccc(Cl)cc1)c1ccco1	m5-HT2A agonist 14.6 | MOR ag counter inactive | HTR2A ag conf inactive
COC(=O)N1CCN(c2ccc(Cl)c(Cl)c2)CC1	none
Cc1ccc(N(C)S(=O)(=O)c2csc(C(N)=O)c2)cc1C	m5-HT2A agonist 15.0 | MOR ag counter inactive | HTR2A ag conf inactive
Cc1ccc(NC(=O)CSc2nc3ccccc3c(=O)n2CCCN2CCCCC2)cc1Cl	m5-HT2A agonist 30 | MOR ag counter inactive | HTR2A ag conf inactive
CNS(=O)(=O)c1cn(CC(=O)NCc2ccc(N(C)C)cc2)cc1S(=O)(=O)NC	none
Oc1ccc(C2CNCc3sccc32)cc1O (centres undefined)	m5-HT2A agonist 48.0 | MOR ag counter inactive | HTR2A ag conf 151.0
CCC(=O)c1ccc(OCC(=O)OCc2csc(CC(=O)Nc3ccccc3C)n2)cc1	m5-HT2A agonist 19 (no result: ANO1 activ, beta cell repl, ANO1 block) | MOR ag counter inactive | HTR2A ag conf inactive
COC(C)(C)[C@@H](O)COc1c2ccoc2cc2oc(=O)ccc12	none (no result: ANO1 block)
CC(=O)c1ccc(NC(=S)N2c3ccccc3CC2C)cc1 (centres undefined)	none

Screens deposited in PubChem by several laboratories.
